This is an account of results in publication PMC6013806 (Chemical Science, 2016).

The subject of data set [1] is MMP-2 in rat renal myofibroblasts. The data set can be described thus: MMP-2 levels by gelatin zymography, rat renal myofibroblasts. In kind it is cell-based. The procedure, abridged:
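Rat renal myofibroblasts were isolated from injured kidneys 3 days after unilateral ureteric obstruction. They were exposed to test compound at 16.8 nM (≃100 ng mL−1) for 72 h, with or without an RXFP1 antagonist (relaxin B-chain Arg13/Arg17→Lys); H2 relaxin was run at equivalent concentration. MMP-2 in media diluted 1:5–1:10 was read by gelatin zymography and densitometry. Three experiments were run in duplicate.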

The target of data set [2] is T1, human RXFP1 (Homo sapiens, UniProt Q9HBX9).
T1 sequence (Q9HBX9 1-757): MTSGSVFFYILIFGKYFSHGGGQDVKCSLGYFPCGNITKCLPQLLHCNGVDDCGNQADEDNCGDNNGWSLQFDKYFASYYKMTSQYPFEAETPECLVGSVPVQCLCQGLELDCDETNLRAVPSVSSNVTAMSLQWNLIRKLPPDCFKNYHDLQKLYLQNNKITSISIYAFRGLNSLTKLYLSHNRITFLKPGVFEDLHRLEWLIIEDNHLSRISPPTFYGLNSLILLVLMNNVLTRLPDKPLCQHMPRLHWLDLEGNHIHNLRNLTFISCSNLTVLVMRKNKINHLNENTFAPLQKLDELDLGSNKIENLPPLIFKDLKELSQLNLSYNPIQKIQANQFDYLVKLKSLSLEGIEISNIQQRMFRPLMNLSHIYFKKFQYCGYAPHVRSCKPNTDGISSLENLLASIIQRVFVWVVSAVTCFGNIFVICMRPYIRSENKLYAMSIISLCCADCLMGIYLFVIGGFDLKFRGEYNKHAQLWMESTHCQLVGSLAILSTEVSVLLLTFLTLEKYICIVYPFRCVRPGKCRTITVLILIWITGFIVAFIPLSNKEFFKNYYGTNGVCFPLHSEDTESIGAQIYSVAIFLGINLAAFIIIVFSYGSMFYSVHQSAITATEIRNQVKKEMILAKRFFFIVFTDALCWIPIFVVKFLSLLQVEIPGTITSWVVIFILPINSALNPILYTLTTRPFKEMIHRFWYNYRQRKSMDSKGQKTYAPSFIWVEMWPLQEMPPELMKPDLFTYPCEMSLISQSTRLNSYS
The data set can be described thus: Competition binding with europium-labelled H2 relaxin in HEK-RXFP1 cells. Particulars: HEK-293T cells stably expressing RXFP1; compared with B7-33. The procedure, abridged: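 Whole-cell competition binding on HEK-293T cells stably transfected with RXFP1. Cells were grown in RPMI 1640 with 10% FCS, penicillin, streptomycin and 2 mM L-glutamine, then plated on poly-L-lysine-coated wells. Eu3+-labelled H2 relaxin was competed by increasing concentrations of unlabelled test peptide. % specific binding was measured in triplicate wells, repeated ≥3 times; one-site fit gave pIC50.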

The target in data set [3] is T1, human RXFP1. The data set can be described thus: cAMP reporter gene assay, HEK-293T cells expressing human RXFP1. In kind it is cell-based. The conditions noted are these: HEK-293T cells stably expressing RXFP1. The procedure, abridged:
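HEK-293T cells expressing human RXFP1 were co-transfected with a pCRE β-galactosidase cAMP reporter plasmid and plated. After 24 h they were incubated with increasing concentrations of test peptide in parallel with H2 relaxin. Points were run in triplicate, with ≥3 independent experiments; pEC50 values were derived.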
A general note: Reporter assays use an easily measured gene product as a stand-in for the process of interest.

For data set [4] the following is noted: cited from earlier work.
The conditions of data set [5]: cited from earlier work. This is another data set of the same source.
Data set [6] addresses Relaxin Family Peptide Receptor 1 (RXFP1), human, stably expressed in HEK-293T cells (human) (UniProt Q9HBX9). Briefly: competition binding with Eu3+-labelled H2 relaxin on whole cells.

As for `Cc1cc(Cn2cnc3c2C[C@@H](C(=O)O)N(C(=O)C(c2ccccc2)c2ccccc2)C3)ccc1N(C)C` [PD123319], in data set [1] (antagonist alone), the “effect of antagonist alone on basal MMP-2 expression” value is “neither the RXFP1 nor AT2 receptor antagonists alone affected basal MMP-2 expression”. Moreover, the “effect of antagonist on MMP-promoting effects of B7-33” value in data set [1] (rat renal myofibroblasts treated with B7-33) was “completely blocked”.

Take “AcB7-33: Acetylated B7-33 (Ac-VIKLCGRELVRAQIAICGMSTWSKRSL-NH2; cysteine pairing not given here; UniProt P04090 31-57, looked up, fragment)”: the “binding affinity at HEK-RXFP1 (in words)” value with human RXFP1 [2] is “no change”. In addition, the “cAMP activity at HEK-RXFP1 (in words)” value in the data set with human RXFP1 [3] is given as “no change”.

For the compound “B1-29: native H2 relaxin B-chain with 29 residues”, in data set [4], the functional activity entry is “functionally inactive”. For the same compound, in data set [5], the solubility in water entry is reported as “insoluble in water”.

What is called pKi is the Ki on a negative log10 scale, so that one unit is a factor of ten. A higher pKi goes with a small Ki. “B7-33 (H2 relaxin B-chain-only analogue) (peptide)” had a pKi in data set [6] of 5.54.

Human gene-2 relaxin (ligand) returned a pKi in data set [6] of 8.96.
